In ChEMBL document CHEMBL4689842, “EUbOPEN Chemogenomics Library wave 1” (2021):

Tested on: HEK-293T
Assay: Multiplex assay against HEK293T;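 for Population Tubulin-Different-Phenotype (%): share of the cells with healthy nuclei that show this phenotype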
Type: toxicity, cell-based
Conditions: human
Outline: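 Per cents of healthy-nucleus cells form the tubulin, mitochondrial-mass and membrane-permeability phenotype values. Live cells were stained at seeding with Hoechst33342, BioTracker Green Microtubule Cytoskeleton Dye, MitoTracker Red and Annexin V Alexa Fluor 680. After compound addition they were imaged on a CQ1 microscope at 37°C and 5% CO2, and CellPathfinder machine-learning gating split them into Hoechst high-intensity objects or normal cells, normal cells into healthy, pyknosed or fragmented nuclei, and pyknosed cells into mitotic or apoptotic.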

[1] = 12 h, 1 µM, compound concentration 1 uM, replicate 1
[2] = 12 h, 1 µM, compound concentration 1 uM, replicate 2
[3] = 12 h, 10 µM, compound concentration 10 uM, replicate 1
[4] = 12 h, 10 µM, compound concentration 10 uM, replicate 2
[5] = 24 h, 1 µM, compound concentration 1 uM, replicate 1
[6] = 24 h, 1 µM, compound concentration 1 uM, replicate 2
[7] = 24 h, 10 µM, compound concentration 10 uM, replicate 1
[8] = 24 h, 10 µM, compound concentration 10 uM, replicate 2
[9] = 48 h, 1 µM, compound concentration 1 uM, replicate 1
[10] = 48 h, 1 µM, compound concentration 1 uM, replicate 2
[11] = 48 h, 10 µM, compound concentration 10 uM, replicate 1
[12] = 48 h, 10 µM, compound concentration 10 uM, replicate 2

## Cl.N#Cc1ccc2[nH]cc(CCCCN3CCN(c4ccc5oc(C(N)=O)cc5c4)CC3)c2c1 [VILAZODONE HYDROCHLORIDE]
[1]
  Population Apoptotic (%): 53%
  Population Healthy Nuclei (%): 49%
  Population Hoechst High Intensity Objects (%): 9%
  Population Membrane Permeable-Phenotype (%): 1%
  Population Mitochondria Different-Phenotype (%): 93%
  Population Mitotic Cells (%): 46%
  Population Normal (%): 90%
  Population Pyknosed Nuclei (%): 44%
  Population Tubulin-Different-Phenotype (%): 78%
  Total Cell Count: 364
[2]
  Population Apoptotic (%): 20%
  Population Fragmented Nuclei (%): 6%
  Population Healthy Nuclei (%): 32%
  Population Hoechst High Intensity Objects (%): 3%
  Population Membrane Permeable-Phenotype (%): 6%
  Population Mitochondria Different-Phenotype (%): 67%
  Population Mitotic Cells (%): 79%
  Population Normal (%): 96%
  Population Pyknosed Nuclei (%): 61%
  Population Tubulin-Different-Phenotype (%): 69%
  Total Cell Count: 138
[3]
  Population Apoptotic (%): 93%
  Population Healthy Nuclei (%): 8%
  Population Hoechst High Intensity Objects (%): 25%
  Population Membrane Permeable-Phenotype (%): 0%
  Population Mitochondria Different-Phenotype (%): 100%
  Population Mitotic Cells (%): 6%
  Population Normal (%): 74%
  Population Pyknosed Nuclei (%): 78%
  Population Tubulin-Different-Phenotype (%): 92%
  Total Cell Count: 198
[4]
  Population Apoptotic (%): 82%
  Population Fragmented Nuclei (%): 12%
  Population Healthy Nuclei (%): 16%
  Population Hoechst High Intensity Objects (%): 23%
  Population Membrane Permeable-Phenotype (%): 23%
  Population Mitochondria Different-Phenotype (%): 84%
  Population Mitotic Cells (%): 17%
  Population Normal (%): 76%
  Population Pyknosed Nuclei (%): 70%
  Population Tubulin-Different-Phenotype (%): 96%
  Total Cell Count: 199
[5]
  Population Apoptotic (%): 52%
  Population Fragmented Nuclei (%): 6%
  Population Healthy Nuclei (%): 58%
  Population Hoechst High Intensity Objects (%): 6%
  Population Membrane Permeable-Phenotype (%): 3%
  Population Mitochondria Different-Phenotype (%): 87%
  Population Mitotic Cells (%): 47%
  Population Normal (%): 93%
  Population Pyknosed Nuclei (%): 34%
  Population Tubulin-Different-Phenotype (%): 71%
  Total Cell Count: 412
[6]
  Population Apoptotic (%): 32%
  Population Fragmented Nuclei (%): 5%
  Population Healthy Nuclei (%): 43%
  Population Hoechst High Intensity Objects (%): 5%
  Population Membrane Permeable-Phenotype (%): 2%
  Population Mitochondria Different-Phenotype (%): 60%
  Population Mitotic Cells (%): 67%
  Population Normal (%): 94%
  Population Pyknosed Nuclei (%): 50%
  Population Tubulin-Different-Phenotype (%): 58%
  Total Cell Count: 165
[7]
  Population Apoptotic (%): 98%
  Population Fragmented Nuclei (%): 19%
  Population Healthy Nuclei (%): 5%
  Population Hoechst High Intensity Objects (%): 21%
  Population Membrane Permeable-Phenotype (%): 0%
  Population Mitochondria Different-Phenotype (%): 100%
  Population Mitotic Cells (%): 1%
  Population Normal (%): 78%
  Population Pyknosed Nuclei (%): 74%
  Population Tubulin-Different-Phenotype (%): 100%
  Total Cell Count: 215
[8]
  Population Apoptotic (%): 92%
  Population Fragmented Nuclei (%): 10%
  Population Healthy Nuclei (%): 12%
  Population Hoechst High Intensity Objects (%): 25%
  Population Membrane Permeable-Phenotype (%): 11%
  Population Mitochondria Different-Phenotype (%): 94%
  Population Mitotic Cells (%): 7%
  Population Normal (%): 74%
  Population Pyknosed Nuclei (%): 76%
  Population Tubulin-Different-Phenotype (%): 94%
  Total Cell Count: 186
[9]
  Population Apoptotic (%): 32%
  Population Healthy Nuclei (%): 75%
  Population Hoechst High Intensity Objects (%): 7%
  Population Membrane Permeable-Phenotype (%): 2%
  Population Mitochondria Different-Phenotype (%): 51%
  Population Mitotic Cells (%): 67%
  Population Normal (%): 92%
  Population Pyknosed Nuclei (%): 15%
  Population Tubulin-Different-Phenotype (%): 57%
  Total Cell Count: 639
[10]
  Population Apoptotic (%): 33%
  Population Fragmented Nuclei (%): 9%
  Population Healthy Nuclei (%): 68%
  Population Hoechst High Intensity Objects (%): 4%
  Population Membrane Permeable-Phenotype (%): 6%
  Population Mitochondria Different-Phenotype (%): 32%
  Population Mitotic Cells (%): 66%
  Population Normal (%): 95%
  Population Pyknosed Nuclei (%): 22%
  Population Tubulin-Different-Phenotype (%): 51%
  Total Cell Count: 263
[11]
  Population Apoptotic (%): 94%
  Population Fragmented Nuclei (%): 27%
  Population Healthy Nuclei (%): 0%
  Population Hoechst High Intensity Objects (%): 16%
  Population Membrane Permeable-Phenotype (%): 0%
  Population Mitochondria Different-Phenotype (%): 100%
  Population Mitotic Cells (%): 5%
  Population Normal (%): 83%
  Population Pyknosed Nuclei (%): 72%
  Population Tubulin-Different-Phenotype (%): 0%
  Total Cell Count: 248
[12]
  Population Apoptotic (%): 95%
  Population Fragmented Nuclei (%): 13%
  Population Healthy Nuclei (%): 12%
  Population Hoechst High Intensity Objects (%): 30%
  Population Membrane Permeable-Phenotype (%): 17%
  Population Mitochondria Different-Phenotype (%): 88%
  Population Mitotic Cells (%): 4%
  Population Normal (%): 69%
  Population Pyknosed Nuclei (%): 73%
  Population Tubulin-Different-Phenotype (%): 94%
  Total Cell Count: 191

## C=CC(=O)Nc1cccc(C(=O)Nc2ccc(Nc3cc(-c4[nH]c(SC)nc4C)ccn3)cc2)c1
[1]
  Population Apoptotic (%): 48%
  Population Fragmented Nuclei (%): 16%
  Population Healthy Nuclei (%): 29%
  Population Hoechst High Intensity Objects (%): 14%
  Population Membrane Permeable-Phenotype (%): 4%
  Population Mitochondria Different-Phenotype (%): 80%
  Population Mitotic Cells (%): 51%
  Population Normal (%): 85%
  Population Pyknosed Nuclei (%): 54%
  Population Tubulin-Different-Phenotype (%): 54%
  Total Cell Count: 327
[2]
  Population Apoptotic (%): 5%
  Population Fragmented Nuclei (%): 7%
  Population Healthy Nuclei (%): 45%
  Population Hoechst High Intensity Objects (%): 5%
  Population Membrane Permeable-Phenotype (%): 2%
  Population Mitochondria Different-Phenotype (%): 24%
  Population Mitotic Cells (%): 94%
  Population Normal (%): 94%
  Population Pyknosed Nuclei (%): 47%
  Population Tubulin-Different-Phenotype (%): 17%
  Total Cell Count: 190
[3]
  Population Apoptotic (%): 48%
  Population Fragmented Nuclei (%): 18%
  Population Healthy Nuclei (%): 30%
  Population Hoechst High Intensity Objects (%): 14%
  Population Membrane Permeable-Phenotype (%): 20%
  Population Mitochondria Different-Phenotype (%): 83%
  Population Mitotic Cells (%): 51%
  Population Normal (%): 85%
  Population Pyknosed Nuclei (%): 51%
  Population Tubulin-Different-Phenotype (%): 70%
  Total Cell Count: 210
[4]
  Population Apoptotic (%): 29%
  Population Fragmented Nuclei (%): 4%
  Population Healthy Nuclei (%): 29%
  Population Hoechst High Intensity Objects (%): 6%
  Population Membrane Permeable-Phenotype (%): 19%
  Population Mitochondria Different-Phenotype (%): 34%
  Population Mitotic Cells (%): 70%
  Population Normal (%): 93%
  Population Pyknosed Nuclei (%): 65%
  Population Tubulin-Different-Phenotype (%): 82%
  Total Cell Count: 240
[5]
  Population Apoptotic (%): 48%
  Population Fragmented Nuclei (%): 15%
  Population Healthy Nuclei (%): 35%
  Population Hoechst High Intensity Objects (%): 17%
  Population Membrane Permeable-Phenotype (%): 3%
  Population Mitochondria Different-Phenotype (%): 58%
  Population Mitotic Cells (%): 51%
  Population Normal (%): 82%
  Population Pyknosed Nuclei (%): 49%
  Population Tubulin-Different-Phenotype (%): 48%
  Total Cell Count: 365
[6]
  Population Apoptotic (%): 13%
  Population Fragmented Nuclei (%): 5%
  Population Healthy Nuclei (%): 64%
  Population Hoechst High Intensity Objects (%): 1%
  Population Membrane Permeable-Phenotype (%): 10%
  Population Mitochondria Different-Phenotype (%): 16%
  Population Mitotic Cells (%): 86%
  Population Normal (%): 98%
  Population Pyknosed Nuclei (%): 30%
  Population Tubulin-Different-Phenotype (%): 34%
  Total Cell Count: 227
[7]
  Population Apoptotic (%): 48%
  Population Fragmented Nuclei (%): 20%
  Population Healthy Nuclei (%): 40%
  Population Hoechst High Intensity Objects (%): 18%
  Population Membrane Permeable-Phenotype (%): 5%
  Population Mitochondria Different-Phenotype (%): 80%
  Population Mitotic Cells (%): 52%
  Population Normal (%): 81%
  Population Pyknosed Nuclei (%): 39%
  Population Tubulin-Different-Phenotype (%): 72%
  Total Cell Count: 233
[8]
  Population Apoptotic (%): 31%
  Population Fragmented Nuclei (%): 5%
  Population Healthy Nuclei (%): 51%
  Population Hoechst High Intensity Objects (%): 5%
  Population Membrane Permeable-Phenotype (%): 19%
  Population Mitochondria Different-Phenotype (%): 34%
  Population Mitotic Cells (%): 68%
  Population Normal (%): 94%
  Population Pyknosed Nuclei (%): 43%
  Population Tubulin-Different-Phenotype (%): 81%
  Total Cell Count: 284
[9]
  Population Apoptotic (%): 38%
  Population Fragmented Nuclei (%): 17%
  Population Healthy Nuclei (%): 36%
  Population Hoechst High Intensity Objects (%): 16%
  Population Membrane Permeable-Phenotype (%): 6%
  Population Mitochondria Different-Phenotype (%): 34%
  Population Mitotic Cells (%): 61%
  Population Normal (%): 83%
  Population Pyknosed Nuclei (%): 45%
  Population Tubulin-Different-Phenotype (%): 38%
  Total Cell Count: 393
[10]
  Population Apoptotic (%): 12%
  Population Fragmented Nuclei (%): 7%
  Population Healthy Nuclei (%): 78%
  Population Hoechst High Intensity Objects (%): 2%
  Population Membrane Permeable-Phenotype (%): 10%
  Population Mitochondria Different-Phenotype (%): 8%
  Population Mitotic Cells (%): 87%
  Population Normal (%): 97%
  Population Pyknosed Nuclei (%): 13%
  Population Tubulin-Different-Phenotype (%): 26%
  Total Cell Count: 435
[11]
  Population Apoptotic (%): 52%
  Population Fragmented Nuclei (%): 15%
  Population Healthy Nuclei (%): 43%
  Population Hoechst High Intensity Objects (%): 14%
  Population Membrane Permeable-Phenotype (%): 4%
  Population Mitochondria Different-Phenotype (%): 54%
  Population Mitotic Cells (%): 47%
  Population Normal (%): 85%
  Population Pyknosed Nuclei (%): 40%
  Population Tubulin-Different-Phenotype (%): 69%
  Total Cell Count: 271
[12]
  Population Apoptotic (%): 25%
  Population Fragmented Nuclei (%): 8%
  Population Healthy Nuclei (%): 75%
  Population Hoechst High Intensity Objects (%): 3%
  Population Membrane Permeable-Phenotype (%): 19%
  Population Mitochondria Different-Phenotype (%): 14%
  Population Mitotic Cells (%): 74%
  Population Normal (%): 96%
  Population Pyknosed Nuclei (%): 15%
  Population Tubulin-Different-Phenotype (%): 64%
  Total Cell Count: 503
